The results in this text go back to ChEMBL document CHEMBL1157145, “Cytotoxic activity of proflavine diureas: synthesis, antitumor, evaluation and DNA binding properties of 1',1''-(acridin-3,6-diyl)-3',3''-dialkyldiureas” (Bioorg Med Chem, 2008).

Test [1] concerns HeLa. Description: Cytotoxicity against human HeLa cells after 48 hrs by MTT assay. The format is functional, cell-based. In general terms: Tetrazolium assays rely on reduction of a dye to a coloured formazan, in cell work by metabolically active cells.
Test [2] concerns DNA. Description: Binding affinity to calf thymus DNA at 5.5 uM by absorption titration. The format is nucleic-acid assay. Particulars: Bos taurus. The gist of the method: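 Compound (5.5 µM) in 0.01 M Tris, pH 7.4, 25 °C. UV–vis spectra recorded over ctDNA 0–35 µM bp in 5 µM steps, corrected for dilution. ctDNA concentration from A260, expressed in base pairs.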
In test [3] the test system is HeLa. Description: Cell cycle arrest in human HeLa cells assessed as accumulation at S phase at 64 uM after 48 hrs. The format is functional. In outline: (§1)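 Cells seeded at 8 · 10^5 per 60 mm dish, allowed to settle 24 h (37 °C, 5% CO2), then exposed to the drug for 24 or 48 h. Adherent plus floating cells (5 · 10^5) were fixed in cold 70% ethanol at −20 °C overnight, treated with RNase A (100 µg/mL) and stained with propidium iodide (20 µg/mL) in Vindelov's solution for 30 min at RT. Flow cytometry used 488 nm excitation, FL-2 at 585 ± 21 nm, and histograms were modelled for G0/G1, S and G2/M fractions.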

The test system of test [4] is HCT-116. Description: Cell cycle arrest in human HCT116 cells assessed as accumulation at S phase at 27 uM after 24 hrs. The format is functional. The gist of the method: as §1
Test [5] concerns HCT-116. Description: Cell cycle arrest in human HCT116 cells assessed as accumulation at G2/M phase at 27 uM after 24 hrs. The format is functional. The gist of the method: as §1
Test [6] concerns DNA. Description: Binding affinity to calf thymus DNA at 4 uM by fluorescence spectrophotometric titration. The format is nucleic-acid assay. The conditions noted are these: Bos taurus. In outline:
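ctDNA sonicated in TE buffer, concentration taken from A260 and given in base pairs. Compound (4 µM) in 0.01 M Tris, pH 7.4, 25 °C titrated with ctDNA (0–55 µM bp) until spectra stopped changing. Excitation 424 nm, slit widths 10 nm; binding constant derived from the change in emission.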

The test system of test [7] is HeLa. Description: Cell cycle arrest in human HeLa cells assessed as accumulation at G2/M phase at 64 uM after 48 hrs. The format is functional. In outline: as §1
Test [8] has as its system HCT-116. Description: Cell cycle arrest in human HCT116 cells assessed as accumulation at G0/G1 phase at 27 uM after 48 hrs. The format is functional. The gist of the method: (§2)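 Adherent plus floating cells (5 · 10^5) collected 24 or 48 h after treatment, fixed in cold 70% ethanol at −20 °C overnight, washed in PBS. RNase A (100 µg/mL) and propidium iodide (20 µg/mL) in Vindelov's solution, 30 min at RT. Flow cytometry with 488 nm excitation, emission 585 ± 21 nm; % cells per cycle phase from DNA content histograms.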

Test [9] deals with HCT-116. Description: Antiproliferative activity against human HCT116 cells assessed as decrease in total cell population at 27 uM after 48 hrs. The format is functional. More on the design: scale not given: the % may be the effect or the level left. The gist of the method:
(§3)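 Cells seeded (8 · 10^5 per 60 mm dish), allowed to settle 24 h at 37 °C, 5% CO2, then treated with a single concentration for 24 or 48 h. Adherent and floating cells counted by Coulter counter. Total cell number given as % of untreated control; floating cells as % of total cell number.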

Test [10] relates to DNA. Description: Binding affinity to calf thymus DNA at 50 uM by circular dichroism spectrophotometric titration. The format is nucleic-acid assay. Particulars: Bos taurus.
The subject of test [11] is HCT-116. Description: Induction of apoptosis in human HCT116 cells at 27 uM after 24 hrs. The format is functional. In outline: (§4)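 After 24 or 48 h of drug exposure, all cells were collected, combining trypsinised adherent cells with floating cells from the medium. Cells (1 × 10^6) were fixed in cold 70% ethanol overnight at −20 °C and stained with DAPI (10 µg/mL) for 30 min in the dark at RT. Under fluorescence microscopy, 300 cells per sample were scored, with condensed or fragmented nuclei counted as apoptotic.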

Test [12] has as its system HeLa. Description: Cell cycle arrest in human HeLa cells assessed as accumulation at S phase at 64 uM after 24 hrs. The format is functional. The gist of the method:
as §1

For test [13], the system named is HCT-116. Description: Cell cycle arrest in human HCT116 cells assessed as accumulation at G2/M phase at 27 uM after 48 hrs. The format is functional. In outline:
as §1

Test [14] relates to HeLa. Description: Antiproliferative activity against human HeLa cells assessed as decrease in total cell population at 64 uM after 24 hrs. The format is functional. More on the design: scale not given: the % may be the effect or the level left. The gist of the method: as §3
In test [15] the test system is HCT-116. Description: Antiproliferative activity against human HCT116 cells assessed as increase of floating cells in total cell population at 27 uM after 24 hrs. The format is functional. In outline: as §3
Test [16] concerns HCT-116. Description: Antiproliferative activity against human HCT116 cells assessed as decrease in total cell population at 27 uM after 24 hrs. The format is functional. More on the design: scale not given: the % may be the effect or the level left. In outline: as §3
Test [17] deals with HeLa. Description: Cell cycle arrest in human HeLa cells assessed as accumulation at G0/G1 phase at 64 uM after 48 hrs. The format is functional. In outline: as §1
Test [18] concerns HCT-116. Description: Cytotoxicity against human HCT116 cells after 72 hrs by MTT assay. The format is functional, cell-based. Particulars: Homo sapiens, HCT-116, 72 h.
Test [19] has as its system HeLa. Description: Cell cycle arrest in human HeLa cells assessed as accumulation at G2/M phase at 64 uM after 24 hrs. The format is functional. The gist of the method:
as §1

For test [20], the system named is HeLa. Description: Antiproliferative activity against human HeLa cells assessed as increase of floating cells in total cell population at 64 uM after 24 hrs. The format is functional. The gist of the method: as §3
Test [21] relates to HeLa. Description: Induction of apoptosis in human HeLa cells at 64 uM after 48 hrs. The format is functional. In outline: as §4
For test [22], the system named is HCT-116. Description: Cytotoxicity against human HCT116 cells after 48 hrs by MTT assay. The format is functional, cell-based. Particulars: HCT-116, 48 h.
For test [23], the system named is HeLa. Description: Cell cycle arrest in human HeLa cells assessed as accumulation at G0/G1 phase at 64 uM after 24 hrs. The format is functional. In outline:
as §1

Test [24] deals with HeLa. Description: Induction of apoptosis in human HeLa cells at 64 uM after 24 hrs. The format is functional. In outline:
as §4

Test [25] deals with HCT-116. Description: Cell cycle arrest in human HCT116 cells assessed as accumulation at S phase at 27 uM after 48 hrs. The format is functional. In outline: as §1
The test system of test [26] is HeLa. Description: Antiproliferative activity against human HeLa cells assessed as increase of floating cells in total cell population at 64 uM after 48 hrs. The format is functional. In outline:
as §3

Test [27] concerns HCT-116. Description: Cell cycle arrest in human HCT116 cells assessed as accumulation at G0/G1 phase at 27 uM after 24 hrs. The format is functional. The gist of the method: as §2
In test [28] the test system is HeLa. Description: Cytotoxicity against human HeLa cells after 72 hrs by MTT assay. The format is functional, cell-based.
The test system of test [29] is HCT-116. Description: Antiproliferative activity against human HCT116 cells assessed as increase of floating cells in total cell population at 27 uM after 48 hrs. The format is functional. The gist of the method:
as §3

For test [30], the system named is HCT-116. Description: Induction of apoptosis in human HCT116 cells at 27 uM after 48 hrs. The format is functional. In outline:
as §4

The test system of test [31] is HeLa. Description: Antiproliferative activity against human HeLa cells assessed as decrease in total cell population at 64 uM after 48 hrs. The format is functional. More on the design: scale not given: the % may be the effect or the level left. The gist of the method: as §3

pIC50: −log10 of the molar value. Calls of active or inactive are those of the source. No cut-off for these calls is given here.

As for `COc1cc([C@@H]2c3cc4c(cc3[C@@H](O[C@@H]3O[C@@H]5CO[C@@H](C)O[C@H]5[C@H](O)[C@H]3O)[C@H]3COC(=O)[C@H]23)OCO4)cc(OC)c1O` [ETOPOSIDE], the negative logarithm of the IC50 (pIC50) in test [1] is 5.54.
Consider `CCNC(=O)Nc1ccc2cc3ccc(NC(=O)NCC)cc3nc2c1.Cl`, for which the outcome in test [2] and in test [10] was Active. Moreover, the Activity is 19.5% in test [3]; 34.06% in [4]; 18.5% in [5]; 9.23% in test [7]; 53.7% in [8]; 75.37% in test [9]. For the same compound, the Activity is 3.22% in test [11]; 23.73% in [12]; 14.85% in test [13]; 95.15% in test [14]; 6.2% in [15]; 79.4% in [16]. Moreover, the Activity in test [17] is given as 71.26%; in [19], 12.75%; in test [20] it was 3.58%; in test [21], 0.89%; in [23], 63.51%; in test [24], 1.33%. Moreover, the Activity in test [25] amounted to 31.45%; in test [26], 4.63%; in test [27], 47.44%; in [29], 5.68%; in [30], 3.44%; in test [31], 93.61%. In [6], the K is 4.2 ×10⁵ /M. For the same compound, the pIC50 was 4.19 in test [1], 4.46 in test [18], 4.56 in [22] and 4.22 in test [28].
The compound `Nc1ccc2cc3ccc(N)cc3nc2c1` registered a K in test [6] of 7.95 ×10⁵ /M.

For orientation: pIC50 means the negative decadic logarithm of the IC50, by convention in mol/L.
